SR-BI DiI inh = inhibitors of mouse SR-BI mediated HDL lipid uptake | ldlA[mSR-BI] CHO cells, DiI-HDL uptake fluorescence, 3 h | inhibition, % at 12.5 µM | 320,000 compounds, 0.96% hits | Q61009;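 active = mean replicate inhibition of at least 70% and a set share of replicates each scoring 70 or more; inconclusive = meets just one of the two criteria; inactive = fails both criteria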;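 also: 0% = median of neutral control wells and 100% = median of positive control wells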
FXN GAA850 act = frataxin GAA850 promoter activation. 360,000 compounds, 0.56% hits. activation, % at 6 µM. AID 540364. HEK293 lucGAA850 FXN promoter luciferase reporter, 24 h; percent of 10 µM SAHA response;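 active = activation above the average of all compounds screened plus 3 SD, cutoff fixed separately per campaign, cut at about 7.5% in these data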;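 also: 0% = DMSO wells and 100% = 10 µM SAHA wells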
GASC-1 inh = blocks human GASC-1 demethylase activity | Q9H3R0 | GST-JMJD2C(1-420) H3K9me3 demethylation, DELFIA europium | inhibition, % at 2.35 µM | 330,000 compounds, 0.069% hits | AID 2099;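 active = more than half of a compound's replicate wells show inhibition beyond 50%, single wells judged on their own value; inconclusive = some, but no more than half, of replicates pass 50% inhibition; inactive = no replicate passes 50% inhibition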;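 also: signal counts dimethyl H3K9 product captured on neutravidin plate; 0% = median of DMSO wells and 100% = 0.3 times that DMSO median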
AHR act = human AHR activation. P35869. AHR-responsive luciferase reporter cells, luminescence. activation, % at 5 µM. 320,000 compounds, 2.5% hits. AID 2796; in the data active = activation above about 47%;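 also: 0% = vehicle wells and 100% = reference agonist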
SR-BI uptake up = SR-BI HDL lipid transfer activation; activation, % at 12.5 µM; CHO ldlA[mSR-BI] cells, DiI-HDL uptake fluorescence, 3 h; 100 = double the neutral-control signal; 320,000 compounds, 0.096% hits;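 active = mean replicate activation of at least 60% and every replicate at or above 60%; inconclusive = mean or all-replicate condition met, but not both; inactive = mean below 60% and not all replicates reaching 60%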;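 also: 0% = median plate neutral-control signal and 100% = twice that signal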
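System: CHO ldlA[mSR-BI] cells / Medium: HEPES-buffered (25 mM, pH 7.4) F12 plus 0.5% BSA / Probe or stimulus: labelled HDL, 10 µg/mL / Doses: single compound concentration, delivered by pin transfer / Schedule: 3 h, 37 °C / Measured by: DiI fluorescence, bottom read / Measure: cell-associated DiI fluorescence as measure of HDL uptake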
* marks the source's active call; other numbers are inactive results; ? = inconclusive; · = not tested or not shown. Only some compounds are listed: those with a hit (about 3.7% of all), similar ones and a draw of the others.

SMILES	SR-BI DiI inh	FXN GAA850 act	GASC-1 inh	AHR act	SR-BI uptake up
CC(C)(C)NC(=O)Cn1c(SCC(=O)NC2CCCC2)nc2ccccc21	-29.0	-1.8	-4.0	-0.6	29.0
COc1ccc(C(=O)NN/C=C/C(=O)c2ccc(Br)cc2)cc1	·	3.6	·	·	·
Nc1ccc(N=Nc2ccccc2O)c(N)c1	·	2.0	11.8	72.0*	·
CC(C)Cn1c(N)c(C(=O)CSc2ccc3c(c2)OCCO3)c(=O)n(C)c1=O	2.4	-5.8	-4.9	-1.0	-2.4
Cc1nn(-c2ccccc2)c(C)c1NC(=O)COC(=O)c1ccc(O)cc1O	0.3	0.3	1.4	·	-0.3
Cc1ccc(S(=O)(=O)N(C)c2ccc(OCC(=O)Nc3nc4c(ccc5ccccc54)s3)cc2)cc1	59.7	0.4	-1.2	47.1*	-59.7
CCOc1ccc(C(=O)Nc2nnc(C)s2)cc1OCC	61.1	-2.7	6.5	49.6*	-61.1
CN(C(=O)c1ccc(NC(=O)Cc2ccc(NC(=O)C3CCN(C(=O)c4ccccc4)CC3)cc2)cc1)C1CC1	14.2	1.1	57.6*	-0.9	-14.2
Nc1ccccc1SCc1c(Cl)cccc1Cl	10.8	-1.1	6.7	50.2*	-10.8
Cc1ccc(C(=O)N2CCN(S(=O)(=O)c3ccccc3)CC2)s1	10.6	0.0	2.8	5.9	-10.6
CCn1ncc(Br)c1C(=O)Nc1ccccc1C(=O)OC	14.9	1.1	-3.2	-0.3	-14.9
CCOc1ccc(NC(=O)c2c(OC)cccc2OC)cc1	-3.9	0.5	5.3	50.8*	3.9
CCCC(=O)N1c2ccccc2C(=C2SC(C(=O)OC)=C(C(=O)OC)S2)C(=S)C1(C)C	81.9*	1.3	14.5	1.0	-81.9
CCCC(=O)Nc1sc(C)c(C)c1C(=O)Nc1cccc(C)c1	71.5*	3.5	-1.8	3.0	-71.5
NC(=S)N/N=C\c1c2ccccc2cc2ccccc12	36.2	-2.6	-2.9	7.2	-36.2
CCc1cccc(CC)c1NC(=O)C1SC(=Nc2ccccc2C)C(c2nc3ccccc3s2)=C1N (stereo not drawn)	34.1	4.0	-1.3	53.9*	-34.1
CCC(C)(C)NC(=O)C(c1ccccc1Cl)N(C(=O)CCC(=O)Nc1cc(C)on1)C(C)(C)C (stereo not drawn)	·	0.5	-0.7	-2.1	·
Cc1ccc(-c2ocnc2C(=O)Nc2nc(C)cs2)cc1	17.1	3.7	5.3	68.2*	-17.1
COc1ccc(-c2sc3ccc(OC)cc3c2C#CCCO)cc1	46.1	4.2	1.0	60.9*	-46.1
C(=N\n1c2ccccc2c2ccccc21)/c1ccccc1	20.8	2.5	-1.2	65.4*	-20.8
CN(Cc1nccn1C)C(=O)C1CCC(=O)N(Cc2cccc(C(F)(F)F)c2)C1 (stereo not drawn)	-6.9	-0.3	-0.6	-0.6	6.9
CCN(CC)C(=O)CSc1nnc2cc(C)c3ccccc3n12	-6.3	-1.4	13.4	52.1*	6.3
Cn1c(C(O)c2ccc(Br)cc2)nc(Cl)c1Cl (stereo not drawn)	17.0	0.9	-0.7	61.5*	-17.0
Cc1ccc(S(=O)(=O)N(C)c2ccc(OCC(=O)Nc3ccc(S(C)(=O)=O)cc3)cc2)cc1	9.1	1.5	·	·	-9.1
O=C(c1ccccc1NS(=O)(=O)c1ccc([N+](=O)[O-])cc1[N+](=O)[O-])N1O[C@@H]2C=C[C@H]1C2	10.2	1.4	·	·	-10.2
SMILES	SR-BI DiI inh	FXN GAA850 act	GASC-1 inh	AHR act	SR-BI uptake up
CC1CCN(C(=O)c2[nH]cnc2C(=O)N2CCN(C(=O)OC(C)(C)C)CC2)CC1	-13.9	1.6	0.5	0.6	13.9
CCC(=O)Nc1ccc(NC(=O)c2cccc3c(Br)cccc23)cc1	14.1	1.5	2.0	0.4	-14.1
NC1=NC(=O)/C(=C\c2ccco2)S1	·	1.3	0.4	0.2	·
c1ccc(-c2csc(Nc3ccc4c(c3)OCCO4)n2)cc1	14.2	5.3	-72.2	60.9*	-14.2
COc1ccc([C@@H]2[C@@H]3C(=O)N(C(C)(C)C)C(=O)[C@@H]3[C@]3(Cc4ccc(Cl)cc4)C(=O)N(c4ccc(C)cc4)C(=O)N23)cc1	-3.2	-2.4	2.9	0.5	3.2
O=C(N/N=C/c1ccc(-c2cccc([N+](=O)[O-])c2)o1)c1cccs1	66.4	5.0	-23.7	27.0	-66.4
COc1cc2c(cc1OC)CN(c1ccc([N+](=O)[O-])cc1C#N)CC2	64.4	3.5	-1.4	1.9	-64.4
C#CCOCCOCCOCCNc1nc(N2CCN(C(=O)C([C@@H](C)CC)n3cc(C(N)CO)nn3)CC2)nc(N2CCN(C(=O)C([C@@H](C)CC)n3cc(C(N)COC(=O)C(F)(F)F)nn3)CC2)n1 (stereo partly drawn)	·	·	0.6	-2.6	·
NS(=O)(=O)c1ccc(CCNC(=O)CCc2nc3ccccc3s2)cc1	-6.5	0.6	-11.3	5.0	6.5
O=C(NCCCn1ccnc1)c1ccc2ccccc2c1	-11.8	0.7	19.7	60.0*	11.8

Assay outcomes (PubChem)
